Screens as filed in PubChem BioAssay.
The list is not random: actives were taken first. Their share in the collection is about 3.1%.
hERG rescue: hERG rescue from dofetilide block, primary screen, cell-based, CHO-hERG, FluxOR thallium flux, dofetilide IC70. Voltage-gated inwardly rectifying potassium channel KCNH2 (Homo sapiens), Q12809. dofetilide IC70 present. activation (rescue from dofetilide block), less the hit threshold, % at 10 µM. 310,000 compounds, 0.51% hits. AID 1511, 2009;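 active = activation above the mean of controls blocked by dofetilide plus 5 SD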;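 also: thallium influx through hERG after potassium depolarization seen as dye fluorescence rise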
KCNQ1 pot: potentiators or activators of KCNQ1 channel, primary screen, cell-based, thallium flux, high-throughput. B-score at 10 µM. CHO-K1 KCNQ1, thallium flux FluxOR fluorescence; hits give high values. AID 2648, 2010. 310,000 compounds, 0.35% hits;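 active = fluorescence ratio B-score, a plate-corrected score, at least three library SD, with initial intensity B-score within 5 SD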
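assay system = CHO-K1 cells stably expressing KCNQ1 | medium = assay buffer, equal DMSO in all wells | timing = 37 °C overnight plating, 90-min dark dye load, 20-min compound pretreatment | measured by = kinetic FluxOR thallium fluorescence, 10-s 1-Hz baseline, 110-s post-stimulus read | measure = fluorescence change relative to baseline, converted to B score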
KCNK9 inh: KCNK9 potassium channel inhibitors, primary screen, HEK293 cells, thallium flux; 310,000 compounds, 1.2% hits; FluxOR thallium flux fluorescence; hits give low values; B-score at 10 µM;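 active = ratio B-score over 3 SD below the library mean, with starting fluorescence within 5 SD of its mean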;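 also: negative B-score means less thallium flux so channel inhibition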
KCNQ1 inh: inhibitors of human KCNQ1 channel, primary screen, cell-based, thallium flux, high-throughput. 310,000 compounds, 1.3% hits. B-score at 10 µM. CHO-K1 KCNQ1, FluxOR thallium flux fluorescence; hits give high values. Potassium voltage-gated channel subfamily KQT member 1 (Homo sapiens), P51787. AID 2642, 2010;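 active = compounds whose thallium flux B-score, printed positive for inhibition, exceeds three library SD while starting fluorescence stays within three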;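 also: channel opened by potassium depolarization with thallium stimulus after 20 min compound exposure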
KCNK3 inh: human KCNK3 channel inhibitors, primary screen, CHO cells, FluxOR thallium flux, B-score; B-score at 10 µM; Potassium channel subfamily K member 3 (Homo sapiens), O14649; FluxOR fluorescence; hits give low values; 340,000 compounds, 0.84% hits;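 active = B-score under library mean minus 4 SD, starting fluorescence ratio at most library mean plus 5 SD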;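 also: more negative B-score means stronger inhibition of thallium flux through KCNK3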
KCNQ1 block val: KCNQ1 potassium channel inhibitors, confirmation, cell-based, Tl flux, duplicate; inhibition, % at 10 µM; 1,600 compounds, 93% hits; AID 588353, 2011; shares compounds with KCNQ1 inh; KCNQ1 cell line, FluxOR thallium flux fluorescence;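 active = primary screen active, with duplicate mean exceeding buffer control mean plus 3 SD of buffer wells, cut at about 28% in these data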;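 also: 0% = buffer control ratio and 100% = XE991 inhibitor control ratio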
CHO Tl flux: thallium flux effects in parental CHO cells, counter-screen for KCNQ1 inhibitor project, cell-based, Tl flux; shares compounds with KCNQ1 inh; parental CHO-K1, FluxOR thallium flux fluorescence ratio; hits give low values; zero means no signal rise above baseline; fluorescence ratio (Tl flux) at 10 µM; 1,600 compounds, 21% hits; AID 588366, 2011;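 active = mean of duplicate thallium-flux fluorescence ratios in parental host cells more than 5 SD below the buffer control mean, cut at about 0.38 in these data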;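 also: ratio is peak minus minimum fluorescence divided by baseline fluorescence; actives read low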
KCNQ1 ephys val: KCNQ1 channel inhibitors, confirmation, orthogonal assay, cell-based, automated electrophysiology. AID 624120, 2012. shares compounds with KCNQ1 inh. KCNQ1-CHO cells, automated patch clamp current. calls only at 10 µM. 490 compounds, 20% hits;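 active = KCNQ1 current drop exceeding 3 SD of negative control wells, seen in both duplicate runs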;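 also: steady state current during a 2 s step from -80 to +40 mV; negative values mean current inhibition and positive values mean potentiation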
KCNQ2 spec: KCNQ2 channel inhibition, selectivity assay for KCNQ1 inhibitor project, cell-based; KCNQ2 cells, FluxOR thallium flux fluorescence; 1,600 compounds, 71% hits; inhibition, % at 10 µM; shares compounds with KCNQ1 inh;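 active = mean percent inhibition of the KCNQ2 thallium signal more than 5 SD above the buffer-only control wells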;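 also: KCNQ2 expressed in CHO cells; 0% = buffer control wells and 100% = XE-991 inhibitor control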
KCNQ1 KCNE1 spec: KCNQ1/KCNE1 channel inhibition, selectivity assay for KCNQ1 inhibitor project, CHO-K1 cells, thallium flux, FluxOR. shares compounds with KCNQ1 inh. FluxOR thallium flux fluorescence. inhibition, % at 10 µM. 1,600 compounds, 77% hits;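 active = mean percent inhibition of duplicate wells above the buffer-only control mean plus 3 SD of those controls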;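 also: 0% = buffer only wells and 100% = XE-991 inhibitor control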
Target sequence (P51787 whole entry, looked up): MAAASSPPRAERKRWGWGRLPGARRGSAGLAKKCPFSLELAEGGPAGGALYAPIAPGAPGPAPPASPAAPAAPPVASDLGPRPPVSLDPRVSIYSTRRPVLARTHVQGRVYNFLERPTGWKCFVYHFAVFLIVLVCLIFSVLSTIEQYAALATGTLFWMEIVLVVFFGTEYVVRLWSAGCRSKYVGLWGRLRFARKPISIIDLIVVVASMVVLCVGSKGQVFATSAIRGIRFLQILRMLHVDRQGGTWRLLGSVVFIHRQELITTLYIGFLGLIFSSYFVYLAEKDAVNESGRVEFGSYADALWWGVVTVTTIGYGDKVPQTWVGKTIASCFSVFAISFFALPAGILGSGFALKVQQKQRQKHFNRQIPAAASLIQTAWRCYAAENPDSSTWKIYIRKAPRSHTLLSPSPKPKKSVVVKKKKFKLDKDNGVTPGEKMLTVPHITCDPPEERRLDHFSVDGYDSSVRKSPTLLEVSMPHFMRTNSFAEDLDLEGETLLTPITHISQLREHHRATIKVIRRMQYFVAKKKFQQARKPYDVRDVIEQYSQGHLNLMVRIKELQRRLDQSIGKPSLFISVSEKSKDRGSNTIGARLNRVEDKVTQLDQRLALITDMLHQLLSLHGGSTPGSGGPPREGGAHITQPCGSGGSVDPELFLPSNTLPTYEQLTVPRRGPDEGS
KCNK9 block conf: KCNK9 potassium channel inhibitors, confirmation, HEK293 cells, thallium flux, duplicate. shares compounds with KCNK9 inh. FluxOR thallium flux fluorescence. 4,900 compounds, 43% hits. AID 492992, 2010. inhibition, % at 10 µM;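 active = thallium signal inhibited by more than 5 SD of the compound-free buffer control wells, on both duplicate plates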;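 also: 0% = assay buffer control wells without compound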
Kir2-1 spec: mouse Kir2.1 channel inhibition, confirmation, selectivity assay for KCNK9 modulator project, cell-based, HEK293, thallium flux; shares compounds with KCNK9 inh; Kir2.1 cells, FluxOR thallium flux fluorescence; inhibition, % at 10 µM; 4,900 compounds, 4% hits;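 active = thallium signal drop more than 5 SD beyond the mean of the no-compound control wells, seen in both duplicate plates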;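 also: signal is fluorescence rise after thallium addition divided by baseline fluorescence; plate controls were assay buffer only for no effect and full block by chlorpromazine control for full effect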
KCNK9 uninduced: thallium flux in non-induced HEK293 cells, confirmation, counter-screen for KCNK9 inhibitor project, cell-based, second counter screen, non-induced KCNK9-HEK293. shares compounds with KCNK9 inh. FluxOR thallium flux. inhibition, % at 10 µM. 4,900 compounds, 40% hits. AID 492997, 2010;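 active = thallium signal drop beyond 5 SD of the untreated control mean, on both duplicate plates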;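 also: plate controls were buffer only IC0 wells for no effect and SID17386958 at its maximal inhibitory level for full effect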
KCNK3 inh conf: retest of human KCNK3 channel inhibitors, confirmation, CHO cells, FluxOR thallium flux, triplicate | ratio percent of control, % at 10 µM | shares compounds with KCNK3 inh | 2,400 compounds, 99% hits | FluxOR fluorescence; 0% buffer, 100% carvedilol maximal block;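 active = ratio percent of control, averaged over triplicates, above buffer control mean plus 5 SD, cut at about 64% in these data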;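 also: ratio is the fluorescence rise from min to max over baseline after thallium stimulus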
KCNK3 noninduced: thallium flux inhibition in non-induced cells, primary screen, counter-screen for KCNK3 inhibitor project, cell-based, non-induced KCNK3 line, FluxOR thallium, triplicate | shares compounds with KCNK3 inh | non-induced KCNK3 parental cells; hits give low values | thallium flux ratio (lower = more inhibition) at 10 µM | AID 651747, 2012 | 2,400 compounds, 40% hits;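 active = thallium flux ratio, averaged over three wells, more than 5 SD below the buffer control mean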;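 also: host cells are CHO cells without KCNK3 induction; ratio is peak minus trough fluorescence over baseline then normalized to buffer controls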
An asterisk follows results filed as active; i = inactive; nt = no result given.

SMILES | hERG rescue | KCNQ1 pot | KCNK9 inh | KCNQ1 inh | KCNK3 inh | KCNQ1 block val | CHO Tl flux | KCNQ2 spec | KCNQ1 KCNE1 spec | others
CCC(=NCCOc1ccc(Cl)cc1)c1c(O)n(C)c(=O)n(C)c1=O | -31 | i | i | 7* | i | 122* | 0.34* | 114%* | 144%*
O=C(c1ccc(Cl)cc1)C1CCCN(Cc2ccc3nonc3c2)C1 (centres undefined) | -13 | i | -8.1* | i | -9.2* | nt | nt | nt | nt | KCNK9 block conf=58%*;Kir2-1 spec=i;KCNK9 uninduced=i;KCNK3 inh conf=95*;KCNK3 noninduced=i
Cc1sc2ncnc(N3CCC(C(=O)Nc4ccc(C#N)c(Cl)c4)CC3)c2c1C | -14 | i | i | 7* | -10* | 132* | 0.42 | 112%* | 156%* | KCNQ1 ephys val=i;KCNK3 inh conf=131*;KCNK3 noninduced=0.15*
O=C(Nc1cccc(Br)c1)c1c(O)c2c(n(Cc3ccccc3)c1=O)CCCC2 | 0 | i | i | i | i | nt | nt | nt | nt
COc1cccc(C(=O)C2CCCN(Cc3cnn(C(C)C)c3)C2)c1 (centres undefined) | -11 | i | i | i | i | nt | nt | nt | nt
CN1CCN(C(=O)COc2ccc(S(=O)(=O)NC3CCCCC3)cc2Cl)CC1 | -9 | i | i | i | i | nt | nt | nt | nt
Cc1ccccc1NS(=O)(=O)c1ccc(OCC(=O)N2CCN(C)CC2)cc1 | -9 | i | i | i | i | nt | nt | nt | nt | KCNK9 block conf=i;Kir2-1 spec=i;KCNK9 uninduced=i
Oc1ccccc1/C=N/NP(=S)(c1ccccc1)c1ccccc1 | -14 | i | -13* | 12* | -15* | nt | nt | nt | nt | KCNK9 block conf=42%*;Kir2-1 spec=i;KCNK9 uninduced=35%*;KCNK3 inh conf=109*;KCNK3 noninduced=0.15*
Oc1cc(Cl)ccc1Oc1ccc(Cl)cc1Cl | -6 | i | -7.3* | 9* | i | 52* | 0.46 | i | 86%*
COc1ccccc1OCCCn1cc(C(C)=O)c2ccccc21 | -20 | i | i | i | i | nt | nt | nt | nt
O=C1NC(=O)N(c2ccc3c(c2)OCO3)C(=O)/C1=C\c1ccc(-c2ccccc2C(=O)O)o1 | -2 | i | i | i | i | nt | nt | nt | nt
Cc1cc(Oc2ccc(C(F)(F)F)cc2[N+](=O)[O-])c2c3c(c(=O)oc2c1)CCCC3 | -6 | i | i | i | i | nt | nt | nt | nt
Cc1ccc2c(c1)C1CN(C)CCC1N2C(=O)Nc1cccc(Cl)c1 (centres undefined) | -13 | i | i | 7* | i | 0 | 0.49 | i | i
CCCCn1c(=O)c(C(=O)NCc2ccccc2OC)c(O)c2ccccc21 | -10 | i | i | 7* | i | 56* | 0.47 | 76%* | 48%*
O=C(c1ccccc1F)c1cn(Cc2ccccc2)c2ccccc12 | -9 | i | -7.5* | 6* | -9.4* | 85* | 0.43 | 85%* | 130%* | KCNK3 inh conf=113*;KCNK3 noninduced=0.16*
Cc1ccc(NC(=O)c2cc(-c3ccccc3)n(CCCN3CCOCC3)c2C)cc1 | -8 | i | i | 6* | i | 81* | 0.45 | 62%* | 125%*
COc1cc(CN=C(C)c2c(O)n(C3CCCCC3)c(=O)[nH]c2=O)cc(OC)c1 | -8 | i | i | 6* | i | 0 | 0.5 | 80%* | i
CCOP(=O)(CCP(=O)(OCC)OCC)OCC.C[CH2][Sn]([Cl])([Cl])[CH2]C | nt | nt | nt | nt | i | nt | nt | nt | nt
CC1=C(N2CC2)C(=O)C(CO)=C(N2CC2)C1=O | nt | nt | nt | nt | i | nt | nt | nt | nt
Fc1ccc(CNC2CN3CCC2CC3)cc1 (centres undefined) | -7 | i | i | i | i | nt | nt | nt | nt
CS(=O)(=O)N1CCN(C(=N)N[N+](=O)[O-])CC1 | -8 | i | i | i | i | nt | nt | nt | nt
COc1ccc(-c2nn(CCC#N)cc2C(=O)Nc2ccccc2Br)cc1 | -4 | i | i | i | i | nt | nt | nt | nt
Fc1ccc(C[n+]2c(-c3ccccc3)cc(-c3ccccc3)cc2-c2ccccc2)cc1 | -24 | i | -11* | 6* | nt | nt | nt | nt | nt | KCNK9 block conf=52%*;Kir2-1 spec=68%*;KCNK9 uninduced=i
CSc1ccc(C(=O)C2CCCN(Cc3cnc(SC)nc3)C2)cc1 (centres undefined) | -10 | i | i | i | i | nt | nt | nt | nt | KCNK9 block conf=i;Kir2-1 spec=i;KCNK9 uninduced=i
COc1cccc(C(=O)C2CCCN(Cc3ccc(F)cc3)C2)c1 (centres undefined) | -7 | i | i | i | i | nt | nt | nt | nt | KCNK9 block conf=i;Kir2-1 spec=i;KCNK9 uninduced=i
CC(C)(C)c1nc(N2CCN(C(=O)c3ccco3)CC2)c2nnn(Cc3ccccc3Cl)c2n1 | -12 | i | i | 7* | i | 116* | 0.36* | 101%* | 136%*
